Measurements published in ChEMBL document CHEMBL1127627, “Synthesis and antitumor activity of a new class of pyrazolo[4,3-e]pyrrolo[1,2-a][1,4]diazepinone analogues of pyrrolo[1,4][2,1-c]benzodiazepines” (J Med Chem, 1994).
Several values for one entry are separate records, joined by “and”; a condition that tells them apart may be missing. Equal values may be shown once.

Experiments:
L1210 [1] = assay: Tested in vitro for inhibition after 48 hr exposure against murine leukemia cell line L1210; assay type: functional, cell-based; conditions: Mus musculus, L1210, 48 h
Method in brief: (§1)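 L1210 murine leukemia cells and their melphalan-resistant L1210/L-PAM subline were used in growth-inhibition studies. IC50 is the concentration inhibiting growth by 50% after 48 h exposure, given as the mean of repeated experiments ± standard deviation.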

LoVo [2] = assay: Tested in vitro for inhibition after 144 hr against human colon carcinoma LoVo/DX cell line resistant to Doxorubicin (DX); assay type: functional, cell-based
Method in brief: (§2)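 LoVo human colon carcinoma cells and their doxorubicin-resistant LoVo/DX subline were used in growth-inhibition studies. IC50 is the concentration inhibiting growth by 50% after 144 h exposure to compound, reported as the mean of repeated experiments ± standard deviation.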

L1210 [3] = assay: Tested in vitro for inhibition after 48 hr exposure against murine leukemia cell line L1210/L-PAM resistant to melphalan (L-PAM); assay type: functional, cell-based; conditions: Mus musculus, L1210, 48 h; method in brief: as §1
LoVo [4] = assay: Tested in vitro for inhibition after 144 hr exposure against human colon carcinoma LoVo cell line; assay type: functional, cell-based; method in brief: as §2
[5] = Resistance index as the ratio of IC50 against L1210/L-PAM to that of L1210 cell lines; assay type: functional
[6] = Resistance index as the ratio of IC50 against LoVo/Dx to that of LoVo; assay type: functional
Method in brief: (§3)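 Resistance index taken as IC50 in doxorubicin-resistant LoVo/DX human colon carcinoma cells over IC50 in parental LoVo cells. Each IC50 is the concentration giving 50% growth inhibition after 144 h exposure.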

L1210 [7] = assay: Tested in vitro for inhibition after 48 hr exposure against murine leukemia cell line L1210 by experiment 1; assay type: functional, cell-based; conditions: Mus musculus, L1210, 48 h; method in brief: as §1
L1210 [8] = assay: Tested in vitro for inhibition after 48 hr exposure against murine leukemia cell line L1210 by experiment 2; assay type: functional, cell-based; conditions: Mus musculus, L1210, 48 h; method in brief: as §1
L1210 [9] = assay: Tested in vitro for inhibition after 48 hr exposure against murine leukemia cell line L1210/L-PAM resistant to melphalan (L-PAM) by experiment 1.; assay type: functional, cell-based; conditions: Mus musculus, L1210, 48 h; method in brief: as §1
[10] = Resistance index as the ratio of IC50 against L1210/L-PAM to that of L1210 cell lines.; assay type: functional
Method in brief: (§4)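 Resistance index computed as IC50 in melphalan-resistant L1210/L-PAM murine leukemia cells divided by IC50 in parental L1210 cells. Each IC50 is the concentration inhibiting growth by 50% after 48 h exposure, from growth-inhibition studies.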

L1210 [11] = assay: Tested in vitro for inhibition after 48 hr exposure against murine leukemia cell line L1210/L-PAM resistant to melphalan (L-PAM) by experiment 2.; assay type: functional, cell-based; conditions: Mus musculus, L1210, 48 h; method in brief: as §1
[12] = Resistance index as the ratio of IC50 against LoVo/Dx to that of LoVo.; assay type: functional; method in brief: as §3
L1210 [13] = assay: tested in vitro for inhibition after 48 hr exposure against murine leukemia cell line L1210/L-PAM resistant to melphalan (L-PAM by experiment 1.; assay type: functional, cell-based; conditions: Mus musculus, L1210, 48 h; method in brief: as §1
L1210 [14] = assay: tested in vitro for inhibition after 48 hr exposure against murine leukemia cell line L1210/L-PAM resistant to melphalan (L-PAM by experiment 2.; assay type: functional, cell-based; conditions: Mus musculus, L1210, 48 h; method in brief: as §1
L1210 [15] = assay: Tested in vitro for inhibition after 48 hr exposure against murine leukemia cell line L1210/L-PAM resistant to melphalan (L-PAM) by experiment 1; assay type: functional, cell-based; conditions: Mus musculus, L1210, 48 h; method in brief: as §1
L1210 [16] = assay: Tested in vitro for inhibition after 48 hr exposure against murine leukemia cell line L1210/L-PAM resistant to melphalan (L-PAM) by experiment 2; assay type: functional, cell-based; conditions: Mus musculus, L1210, 48 h; method in brief: as §1
[17] = Resistance index as the ratio of IC50 against L1210/L-PAM to that of L1210 cell lines in experiment 2.; assay type: functional; method in brief: as §4
[18] = Resistance index as the ratio of IC50 against LoVo/Dx to that of LoVo in experiment 1; assay type: functional; method in brief: as §3
L1210 [19] = assay: Tested in vitro for inhibition after 48 hr exposure against murine leukemia cell line L1210/L-PAM resistant to melphalan (L-PAM)by experiment 2.; assay type: functional, cell-based; conditions: Mus musculus, L1210, 48 h; method in brief: as §1
L1210 [20] = assay: Tested in vitro for inhibition after 48 hr exposure against murine leukemia cell line L1210/L-PAM resistant to melphalan (L-PAM)by experiment 1.; assay type: functional, cell-based; conditions: Mus musculus, L1210, 48 h; method in brief: as §1

| SMILES | IC50 (L1210 [1]) | IC50 (LoVo [2]) | IC50 (LoVo [4]) | IC50 (L1210 [7]) | IC50 (L1210 [8]) | RI [6] | further results |
| --- | --- | --- | --- | --- | --- | --- | --- |
| CCn1nc(C)c2c1C(=O)N1CCC[C@H]1C=N2 | – | > 215 µM | > 215 µM | 40 µM | 69 µM | – | IC50 (L1210 [9]): 101 µM; RI [10]: 2.5; IC50 (L1210 [11]): 125 µM |
| Cc1nn(Cc2ccccc2)c2c1N=C[C@@H]1CCCN1C2=O | 20 µM | 38 µM | 46 µM | – | – | 0.8 | – |
| COC(=O)c1c2c(nn1C)C(=O)N1CCC[C@H]1C=N2 | – | > 162 µM | > 162 µM | 31 µM | 41 µM | – | IC50 (L1210 [13]): 69 µM; IC50 (L1210 [14]): 62 µM; RI [10]: 2.2 and 1.5 |
| Cc1c2c(nn1C)C(=O)N1CCC[C@H]1C=N2 | 8 µM | 32 µM | 27 µM | – | – | 1.2 | – |
| CCn1nc2c(c1C)N=C[C@@H]1CCCN1C2=O | – | 6 µM | 15 µM | 7 µM | 6 µM | – | IC50 (L1210 [15]): 6 µM; IC50 (L1210 [16]): 13 µM; RI [17]: 0.9 and 2; RI [18]: 0.4 |
| COc1ccc(Cn2nc3c(c2C)N=C[C@@H]2CCCN2C3=O)cc1 | – | 32 µM | 48.4 µM | 19 µM | 11 µM | – | IC50 (L1210 [19]): 6 µM; RI [12]: 0.7; IC50 (L1210 [20]): 3 µM |
| Cc1c2c(nn1Cc1ccccc1)C(=O)N1CCC[C@H]1C=N2 | 3 µM | 25 µM | 54 µM | – | – | 0.5 | – |
| COc1cc2c(cc1O)N=C[C@@H]1CCCN1C2=O | 0.38 µM | – | – | – | – | – | – |
| CC(C)c1c2c(nn1Cc1ccccc1)C(=O)N1CCC[C@H]1C=N2 | 12 µM | 8 µM | 30 µM | – | – | 0.2 | IC50 (L1210 [3]): 11 µM; RI [5]: 0.97 |
| N[C@@H](Cc1ccc(N(CCCl)CCCl)cc1)C(=O)O | 15.3 µM | 4.9 µM | 4.09 µM | – | – | 1.18 | IC50 (L1210 [3]): 47 µM; RI [5]: 3.1 |

Continued by falling IC50 (LoVo [2]), values first:

| IC50 (L1210 [1]) | IC50 (LoVo [2]) | IC50 (LoVo [4]) | IC50 (L1210 [7]) | IC50 (L1210 [8]) | SMILES | RI [6] | further results |
| --- | --- | --- | --- | --- | --- | --- | --- |
| 27 µM | 60 µM | 54 µM | – | – | COC(=O)c1nn(C)c2c1N=C[C@@H]1CCCN1C2=O | 1.12 | – |
| 22 µM | 39 µM | 42 µM | – | – | Cc1nn(C)c2c1N=C[C@@H]1CCCN1C2=O | 0.9 | – |
| – | 11 µM | 37 µM | 0.5 µM | 0.8 µM | Cc1c2c(nn1Cc1ccc(Cl)cc1)C(=O)N1CCC[C@H]1C=N2 | – | IC50 (L1210 [9]): 0.16 µM; RI [10]: 2.8 and 3.1; RI [12]: 0.3; IC50 (L1210 [11]): 0.27 µM |
| 0.05 µM | 7.6 µM | 0.057 µM | – | – | COc1cccc2c1C(=O)c1c(O)c3c(c(O)c1C2=O)C[C@@](O)(C(=O)CO)C[C@@H]3O[C@H]1C[C@H](N)[C@H](O)[C@H](C)O1 [DOXORUBICIN] | 133 | IC50 (L1210 [3]): 0.06 µM |
| – | 6 µM | 40 µM | 4 µM | 5 µM | Cc1ccc(Cn2nc3c(c2C)N=C[C@@H]2CCCN2C3=O)cc1C | – | IC50 (L1210 [9]): 8 µM; RI [12]: 0.2; IC50 (L1210 [11]): 4 µM |
| 0.012 µM | 0.004 µM | 0.009 µM | – | – | C/C=C1/CC2C(OC)Nc3cc(OC)c(OC)cc3C(=O)N2C1 (stereo not drawn) | 0.5 | IC50 (L1210 [3]): 0.015 µM; RI [5]: 1.4 |
